Assay results as given in ChEMBL document CHEMBL5058577, “EUbOPEN Chemogenomics Library 2 (Multiplex)” (2022).

System: U2OS
Test: Multiplex assay against U2OS
Format: toxicity, cell-based
Conditions: human
Method in brief: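 Live cells were stained at seeding with Hoechst33342, BioTracker Green Microtubule Cytoskeleton Dye, MitoTracker Red and Annexin V Alexa Fluor 680, then imaged on a CQ1 microscope at 37°C and 5% CO2 after compound addition. CellPathfinder machine-learning gating split cells into Hoechst high-intensity objects or normal cells. Normal cells were split into healthy, pyknosed or fragmented nuclei, and pyknosed cells into mitotic or apoptotic. Tubulin, mitochondrial-mass and membrane-permeability phenotypes are per cents of healthy-nucleus cells.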

[1] = 12 h, 1 µM, compound concentration 1 uM, replicate 1
[2] = 12 h, 1 µM, compound concentration 1 uM, replicate 2
[3] = 12 h, 10 µM, compound concentration 10 uM, replicate 1
[4] = 12 h, 10 µM, compound concentration 10 uM, replicate 2
[5] = 24 h, 1 µM, compound concentration 1 uM, replicate 1
[6] = 24 h, 1 µM, compound concentration 1 uM, replicate 2
[7] = 24 h, 10 µM, compound concentration 10 uM, replicate 1
[8] = 24 h, 10 µM, compound concentration 10 uM, replicate 2
[9] = 48 h, 1 µM, compound concentration 1 uM, replicate 1
[10] = 48 h, 1 µM, compound concentration 1 uM, replicate 2
[11] = 48 h, 10 µM, compound concentration 10 uM, replicate 1
[12] = 48 h, 10 µM, compound concentration 10 uM, replicate 2

Compound: COCCn1c(C)c(C)s/c1=N\C(=O)C1C(C)(C)C1(C)C
- Population Apoptotic (%) [1]: 88%
- Population Fragmented Nuclei (%) [1]: 24%
- Population Healthy Nuclei (%) [1]: 69%
- Population Hoechst High Intensity Objects (%) [1]: 0%
- Population Membrane Permeable-Phenotype (%) [1]: 8%
- Population Mitochondria Different-Phenotype (%) [1]: 1%
- Population Mitotic Cells (%) [1]: 11%
- Population Normal (%) [1]: 99%
- Population Pyknosed Nuclei (%) [1]: 6%
- Population Tubulin-Different-Phenotype (%) [1]: 3%
- Total Cell Count [1]: 271
- Population Apoptotic (%) [2]: 71%
- Population Fragmented Nuclei (%) [2]: 20%
- Population Healthy Nuclei (%) [2]: 74%
- Population Membrane Permeable-Phenotype (%) [2]: 11%
- Population Mitochondria Different-Phenotype (%) [2]: 3%
- Population Mitotic Cells (%) [2]: 28%
- Population Normal (%) [2]: 100%
- Population Pyknosed Nuclei (%) [2]: 5%
- Population Tubulin-Different-Phenotype (%) [2]: 5%
- Total Cell Count [2]: 135
- Population Apoptotic (%) [3]: 73%
- Population Fragmented Nuclei (%) [3]: 33%
- Population Healthy Nuclei (%) [3]: 52%
- Population Hoechst High Intensity Objects (%) [3]: 2%
- Population Membrane Permeable-Phenotype (%) [3]: 10%
- Population Mitochondria Different-Phenotype (%) [3]: 4%
- Population Mitotic Cells (%) [3]: 26%
- Population Normal (%) [3]: 97%
- Population Pyknosed Nuclei (%) [3]: 13%
- Population Tubulin-Different-Phenotype (%) [3]: 5%
- Total Cell Count [3]: 220
- Population Apoptotic (%) [4]: 80%
- Population Fragmented Nuclei (%) [4]: 20%
- Population Healthy Nuclei (%) [4]: 68%
- Population Hoechst High Intensity Objects (%) [4]: 0%
- Population Membrane Permeable-Phenotype (%) [4]: 9%
- Population Mitochondria Different-Phenotype (%) [4]: 3%
- Population Mitotic Cells (%) [4]: 20%
- Population Normal (%) [4]: 100%
- Population Pyknosed Nuclei (%) [4]: 11%
- Population Tubulin-Different-Phenotype (%) [4]: 4%
- Total Cell Count [4]: 135
- Population Apoptotic (%) [5]: 89%
- Population Fragmented Nuclei (%) [5]: 18%
- Population Healthy Nuclei (%) [5]: 75%
- Population Hoechst High Intensity Objects (%) [5]: 0%
- Population Membrane Permeable-Phenotype (%) [5]: 5%
- Population Mitochondria Different-Phenotype (%) [5]: 3%
- Population Mitotic Cells (%) [5]: 10%
- Population Normal (%) [5]: 99%
- Population Pyknosed Nuclei (%) [5]: 6%
- Population Tubulin-Different-Phenotype (%) [5]: 2%
- Total Cell Count [5]: 314
- Population Apoptotic (%) [6]: 83%
- Population Healthy Nuclei (%) [6]: 77%
- Population Membrane Permeable-Phenotype (%) [6]: 9%
- Population Mitotic Cells (%) [6]: 16%
- Population Pyknosed Nuclei (%) [6]: 3%
- Population Tubulin-Different-Phenotype (%) [6]: 4%
- Total Cell Count [6]: 157
- Population Apoptotic (%) [7]: 80%
- Population Fragmented Nuclei (%) [7]: 28%
- Population Healthy Nuclei (%) [7]: 58%
- Population Hoechst High Intensity Objects (%) [7]: 1%
- Population Membrane Permeable-Phenotype (%) [7]: 8%
- Population Mitochondria Different-Phenotype (%) [7]: 8%
- Population Mitotic Cells (%) [7]: 19%
- Population Normal (%) [7]: 98%
- Population Pyknosed Nuclei (%) [7]: 12%
- Population Tubulin-Different-Phenotype (%) [7]: 2%
- Total Cell Count [7]: 257
- Population Apoptotic (%) [8]: 88%
- Population Fragmented Nuclei (%) [8]: 21%
- Population Healthy Nuclei (%) [8]: 66%
- Population Membrane Permeable-Phenotype (%) [8]: 10%
- Population Mitochondria Different-Phenotype (%) [8]: 1%
- Population Mitotic Cells (%) [8]: 11%
- Population Tubulin-Different-Phenotype (%) [8]: 9%
- Total Cell Count [8]: 141
- Population Apoptotic (%) [9]: 94%
- Population Fragmented Nuclei (%) [9]: 12%
- Population Healthy Nuclei (%) [9]: 79%
- Population Hoechst High Intensity Objects (%) [9]: 1%
- Population Membrane Permeable-Phenotype (%) [9]: 5%
- Population Mitochondria Different-Phenotype (%) [9]: 2%
- Population Mitotic Cells (%) [9]: 5%
- Population Normal (%) [9]: 98%
- Population Pyknosed Nuclei (%) [9]: 8%
- Population Tubulin-Different-Phenotype (%) [9]: 4%
- Total Cell Count [9]: 459
- Population Apoptotic (%) [10]: 100%
- Population Fragmented Nuclei (%) [10]: 15%
- Population Membrane Permeable-Phenotype (%) [10]: 9%
- Population Mitochondria Different-Phenotype (%) [10]: 1%
- Population Mitotic Cells (%) [10]: 0%
- Population Pyknosed Nuclei (%) [10]: 4%
- Population Tubulin-Different-Phenotype (%) [10]: 5%
- Total Cell Count [10]: 218
- Population Apoptotic (%) [11]: 81%
- Population Fragmented Nuclei (%) [11]: 22%
- Population Healthy Nuclei (%) [11]: 62%
- Population Hoechst High Intensity Objects (%) [11]: 2%
- Population Membrane Permeable-Phenotype (%) [11]: 11%
- Population Mitochondria Different-Phenotype (%) [11]: 4%
- Population Mitotic Cells (%) [11]: 18%
- Population Normal (%) [11]: 97%
- Population Pyknosed Nuclei (%) [11]: 14%
- Population Tubulin-Different-Phenotype (%) [11]: 5%
- Total Cell Count [11]: 305
- Population Apoptotic (%) [12]: 96%
- Population Fragmented Nuclei (%) [12]: 15%
- Population Healthy Nuclei (%) [12]: 71%
- Population Hoechst High Intensity Objects (%) [12]: 1%
- Population Membrane Permeable-Phenotype (%) [12]: 4%
- Population Mitotic Cells (%) [12]: 4%
- Population Normal (%) [12]: 98%
- Population Pyknosed Nuclei (%) [12]: 12%
- Population Tubulin-Different-Phenotype (%) [12]: 2%
- Total Cell Count [12]: 206

Compound: CN(C)C(=O)Cn1cc(-c2ccc(-c3nnc4ccccn34)cc2)cn1
- Population Apoptotic (%) [1]: 90%
- Population Fragmented Nuclei (%) [1]: 25%
- Population Healthy Nuclei (%) [1]: 66%
- Population Hoechst High Intensity Objects (%) [1]: 1%
- Population Membrane Permeable-Phenotype (%) [1]: 6%
- Population Mitochondria Different-Phenotype (%) [1]: 1%
- Population Mitotic Cells (%) [1]: 9%
- Population Normal (%) [1]: 98%
- Population Pyknosed Nuclei (%) [1]: 8%
- Population Tubulin-Different-Phenotype (%) [1]: 3%
- Total Cell Count [1]: 251
- Population Fragmented Nuclei (%) [2]: 22%
- Population Healthy Nuclei (%) [2]: 68%
- Population Hoechst High Intensity Objects (%) [2]: 0%
- Population Membrane Permeable-Phenotype (%) [2]: 3%
- Population Mitochondria Different-Phenotype (%) [2]: 6%
- Population Normal (%) [2]: 99%
- Population Pyknosed Nuclei (%) [2]: 9%
- Population Tubulin-Different-Phenotype (%) [2]: 4%
- Total Cell Count [2]: 123
- Population Apoptotic (%) [3]: 95%
- Population Fragmented Nuclei (%) [3]: 26%
- Population Healthy Nuclei (%) [3]: 65%
- Population Hoechst High Intensity Objects (%) [3]: 1%
- Population Membrane Permeable-Phenotype (%) [3]: 4%
- Population Mitochondria Different-Phenotype (%) [3]: 1%
- Population Mitotic Cells (%) [3]: 4%
- Population Normal (%) [3]: 98%
- Population Pyknosed Nuclei (%) [3]: 7%
- Population Tubulin-Different-Phenotype (%) [3]: 3%
- Total Cell Count [3]: 298
- Population Apoptotic (%) [4]: 90%
- Population Fragmented Nuclei (%) [4]: 11%
- Population Healthy Nuclei (%) [4]: 81%
- Population Mitochondria Different-Phenotype (%) [4]: 0%
- Population Mitotic Cells (%) [4]: 10%
- Total Cell Count [4]: 140
- Population Apoptotic (%) [5]: 94%
- Population Fragmented Nuclei (%) [5]: 22%
- Population Healthy Nuclei (%) [5]: 71%
- Population Hoechst High Intensity Objects (%) [5]: 0%
- Population Membrane Permeable-Phenotype (%) [5]: 4%
- Population Mitochondria Different-Phenotype (%) [5]: 2%
- Population Mitotic Cells (%) [5]: 5%
- Population Normal (%) [5]: 99%
- Population Pyknosed Nuclei (%) [5]: 5%
- Population Tubulin-Different-Phenotype (%) [5]: 1%
- Total Cell Count [5]: 315
- Population Apoptotic (%) [6]: 100%
- Population Fragmented Nuclei (%) [6]: 17%
- Population Healthy Nuclei (%) [6]: 74%
- Population Membrane Permeable-Phenotype (%) [6]: 7%
- Population Mitochondria Different-Phenotype (%) [6]: 7%
- Population Mitotic Cells (%) [6]: 0%
- Population Normal (%) [6]: 100%
- Population Pyknosed Nuclei (%) [6]: 8%
- Population Tubulin-Different-Phenotype (%) [6]: 4%
- Total Cell Count [6]: 131
- Population Apoptotic (%) [7]: 86%
- Population Fragmented Nuclei (%) [7]: 22%
- Population Healthy Nuclei (%) [7]: 66%
- Population Hoechst High Intensity Objects (%) [7]: 2%
- Population Membrane Permeable-Phenotype (%) [7]: 4%
- Population Mitochondria Different-Phenotype (%) [7]: 1%
- Population Mitotic Cells (%) [7]: 13%
- Population Normal (%) [7]: 97%
- Population Pyknosed Nuclei (%) [7]: 11%
- Population Tubulin-Different-Phenotype (%) [7]: 2%
- Total Cell Count [7]: 333
- Population Apoptotic (%) [8]: 87%
- Population Fragmented Nuclei (%) [8]: 10%
- Population Healthy Nuclei (%) [8]: 85%
- Population Hoechst High Intensity Objects (%) [8]: 1%
- Population Membrane Permeable-Phenotype (%) [8]: 7%
- Population Mitotic Cells (%) [8]: 12%
- Population Normal (%) [8]: 98%
- Population Pyknosed Nuclei (%) [8]: 4%
- Population Tubulin-Different-Phenotype (%) [8]: 3%
- Total Cell Count [8]: 180
- Population Apoptotic (%) [9]: 87%
- Population Fragmented Nuclei (%) [9]: 16%
- Population Healthy Nuclei (%) [9]: 75%
- Population Hoechst High Intensity Objects (%) [9]: 2%
- Population Membrane Permeable-Phenotype (%) [9]: 4%
- Population Mitochondria Different-Phenotype (%) [9]: 2%
- Population Mitotic Cells (%) [9]: 12%
- Population Normal (%) [9]: 97%
- Population Pyknosed Nuclei (%) [9]: 7%
- Population Tubulin-Different-Phenotype (%) [9]: 1%
- Total Cell Count [9]: 426
- Population Apoptotic (%) [10]: 93%
- Population Fragmented Nuclei (%) [10]: 11%
- Population Healthy Nuclei (%) [10]: 67%
- Population Membrane Permeable-Phenotype (%) [10]: 7%
- Population Mitochondria Different-Phenotype (%) [10]: 3%
- Population Mitotic Cells (%) [10]: 6%
- Population Pyknosed Nuclei (%) [10]: 20%
- Population Tubulin-Different-Phenotype (%) [10]: 3%
- Total Cell Count [10]: 158
- Population Apoptotic (%) [11]: 95%
- Population Fragmented Nuclei (%) [11]: 21%
- Population Healthy Nuclei (%) [11]: 67%
- Population Hoechst High Intensity Objects (%) [11]: 3%
- Population Membrane Permeable-Phenotype (%) [11]: 8%
- Population Mitochondria Different-Phenotype (%) [11]: 4%
- Population Mitotic Cells (%) [11]: 4%
- Population Normal (%) [11]: 96%
- Population Pyknosed Nuclei (%) [11]: 11%
- Population Tubulin-Different-Phenotype (%) [11]: 4%
- Total Cell Count [11]: 418
- Population Apoptotic (%) [12]: 85%
- Population Fragmented Nuclei (%) [12]: 8%
- Population Healthy Nuclei (%) [12]: 81%
- Population Hoechst High Intensity Objects (%) [12]: 2%
- Population Membrane Permeable-Phenotype (%) [12]: 6%
- Population Mitochondria Different-Phenotype (%) [12]: 2%
- Population Mitotic Cells (%) [12]: 14%
- Population Normal (%) [12]: 97%
- Population Pyknosed Nuclei (%) [12]: 9%
- Population Tubulin-Different-Phenotype (%) [12]: 2%
- Total Cell Count [12]: 284
